Assay results taken from publication PMC2266618 (The Journal of General Physiology, 2005).

What was measured:
ASIC1a = conditions: ref Diochot et al., 2004; cited from earlier work
ASIC3 = conditions: ref Diochot et al., 2004, cited from earlier work
homomeric ASIC1a = biological target: T1, homomeric ASIC1a (Rattus norvegicus, UniProt P55926); experiment: Direct opening of ASIC1a channels by PcTx1; format: cell-based; conditions: 100 μM amiloride
T1 sequence (P55926 1-526): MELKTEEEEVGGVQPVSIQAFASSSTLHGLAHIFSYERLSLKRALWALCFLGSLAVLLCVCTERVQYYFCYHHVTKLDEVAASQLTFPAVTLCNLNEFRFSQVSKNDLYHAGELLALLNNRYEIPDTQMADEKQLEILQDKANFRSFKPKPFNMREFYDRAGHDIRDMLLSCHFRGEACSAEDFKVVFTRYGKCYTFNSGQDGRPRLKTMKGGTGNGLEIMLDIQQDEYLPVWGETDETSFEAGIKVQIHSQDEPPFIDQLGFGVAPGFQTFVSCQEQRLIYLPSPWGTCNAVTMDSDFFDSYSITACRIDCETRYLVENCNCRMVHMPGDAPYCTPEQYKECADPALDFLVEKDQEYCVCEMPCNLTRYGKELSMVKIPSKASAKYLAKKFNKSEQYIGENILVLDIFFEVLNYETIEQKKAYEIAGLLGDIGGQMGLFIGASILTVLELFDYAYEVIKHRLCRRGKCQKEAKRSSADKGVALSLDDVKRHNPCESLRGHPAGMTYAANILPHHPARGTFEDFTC
Method in brief: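 Rat ASIC1a cRNA (0.01 ng) injected into stage V-VI Xenopus oocytes, kept 2-4 d in OR-2 (pH 7.3); whole-cell currents at -70 mV. The conditioning solution was switched from 1.8 to 0.1 mM Ca2+ (with 0.1 mM flufenamic acid) at pH 7.35, together with 100 nM test peptide toxin in 0.05% BSA. The transient inward current was tested with 100 µM amiloride.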

| block of PcTx1-elicited currents by amiloride (homomeric ASIC1a; 100 nM PcTx1 coapplied with pH 7.1, n = 3) | block of PcTx1-elicited currents by amiloride (homomeric ASIC1a; 100 nM PcTx1 with 0.1 mM Ca2+ at pH 7.35, n = 4) | Compound | inhibition of ASIC1a (ASIC1a) | inhibition of ASIC3 (ASIC3; inhibition during steady state (at pH 7.4)) | affinity of the interaction with ASIC3 (ASIC3) |
| --- | --- | --- | --- | --- | --- |
|  |  | APETx2 | does not inhibit | inhibits | nanomolar affinity |
| could be blocked | could be blocked | N=C(N)NC(=O)c1nc(Cl)c(N)nc1N [amiloride] |  |  |  |
